# Only some compounds are listed: those with a hit (about 2.8% of all), similar ones and a draw of the others.
# NPY1 pot ag: potentiates or activates human NPY-Y1 receptor; NPY-Y1 expressing cells, potentiator/agonist activation; activation, % at 3.6 µM; 220,000 compounds, 0.37% hits; P25929; in the data active means activation above about 33%, passing the limit was not always enough;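 further: cells stimulated with NPY at EC10 then isoproterenol at EC100; 0% = low agonist plus stimulus and 100% = saturating agonist plus stimulus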
# Target sequence (P25929 whole entry, looked up): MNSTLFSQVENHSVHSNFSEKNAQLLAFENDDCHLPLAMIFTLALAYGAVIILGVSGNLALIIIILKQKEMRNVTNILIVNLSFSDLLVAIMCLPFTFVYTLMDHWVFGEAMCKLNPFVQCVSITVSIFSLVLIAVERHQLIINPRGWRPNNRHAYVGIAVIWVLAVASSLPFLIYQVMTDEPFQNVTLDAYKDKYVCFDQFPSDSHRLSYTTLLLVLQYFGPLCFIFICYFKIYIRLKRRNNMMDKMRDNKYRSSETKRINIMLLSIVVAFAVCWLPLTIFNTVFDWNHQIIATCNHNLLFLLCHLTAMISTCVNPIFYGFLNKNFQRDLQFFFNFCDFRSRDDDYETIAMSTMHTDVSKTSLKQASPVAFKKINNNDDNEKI
# NPY-Y2 PAM-ag: human NPY-Y2 potentiation or agonism, primary screen; P49146; cells expressing NPY-Y2, potentiator/agonist read-out; activation, % at 3.6 µM; 220,000 compounds, 0.45% hits; AID 1359; in the data active means activation above about 27%;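 further: cells stimulated with NPY near EC25 plus isoproterenol at EC100; 0% = vehicle plus submaximal agonist and 100% = vehicle plus saturating agonist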
# NPY Y1 blocker: NPY-Y1 (human) receptor antagonism; P25929; HEK293-CNG Y1 cells, membrane potential fluorescence; NPY at EC95, then isoproterenol; inhibition, % at 3.6 µM; 200,000 compounds, 1% hits;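 active means inhibition above the campaign mean inhibition of all tested compounds plus 3 SD, cut at about 20% in these data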;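 further: 0% = DMSO wells given NPY plus isoproterenol and 100% = isoproterenol alone without NPY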
#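 Material: Y1- and CNG-channel-expressing HEK293 cells / Probe or stimulus: NPY 25 nM then isoproterenol 1 µM plus Ro 20-1724 25 µM / Doses: 3.6 µM single dose, DMSO 0.4% / Schedule: compound incubation 1 h at room temperature, readout 45 min post-stimulation / Signal: membrane potential fluorescence / Benchmarks: isoproterenol-only wells as full block versus NPY-plus-isoproterenol wells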
# NPY Y2 blocker: blocks the human neuropeptide Y Y2 receptor; P49146; NPY-Y2 expressing cells, antagonist mode; inhibition, % at 2.7 µM; 140,000 compounds, 0.99% hits; in the data active means inhibition above about 17%;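 further: 0% = vehicle with agonist challenge and 100% = reference antagonist with challenge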
# Rad51 HR inh: Rad51 (human) homologous recombination inhibition | Q06609 | 200,000 compounds, 0.085% hits | hRad51 DNA strand exchange, fluorescence dequenching | AID 1385 | inhibition, % at 10 µM;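 active means inhibition above 40% at the single screening dose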;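 further: 0% = DMSO control wells and 100% = blanks with heterologous ssDNA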
#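 Material: hRad51 filaments on single-stranded DNA; Reagent: Donor/quencher-labelled 47-bp dsDNA substrate; Compound: 10 µM final, single point; Schedule: 37 °C 15-min filament assembly, 30-min compound preincubation, 15-min exchange; Technique: FRET fluorescence, excitation 485 nm, emission 520 nm; Benchmarks: control wells and blank wells on each plate.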
# Measles CPE: protection of cells from measles virus; Measles virus-infected cells, CPE protection, absorbance; protection (pct of control), % at 4 µM; 140,000 compounds, 1.5% hits; AID 841; in the data active means protection mostly above about 24%, no sharp cut-off; inactive means mostly below about 26%
# * = called active by the depositor; . = no result given.
SMILES,NPY1 pot ag,NPY-Y2 PAM-ag,NPY Y1 blocker,NPY Y2 blocker,Rad51 HR inh,Measles CPE
CS(=O)(=O)NCC(c1ccco1)N1CCN(c2ccc(F)cc2)CC1 (centres undefined),26.8,7.6,8.3,1.8,7.5,63.0*
CCOc1ccc(C(C)NC(=O)C2CCCC2)cc1 (centres undefined),-11.8,6.7,0.5,.,-7.0,.
CCCC(=O)N1CCN(c2ccc(NC(=O)c3cc4ccccc4o3)cc2)CC1,-8.7,13.7,2.0,3.6,-4.1,60.3*
Cc1ccc(Nc2nc(-c3ccc(O)c(O)c3)cs2)nc1,43.7*,50.9*,-11.6,.,9.3,.
N#CCCn1cc(C(=O)N2CCCCC2)c(-c2cccc([N+](=O)[O-])c2)n1,-0.1,-19.0,4.5,.,.,.
Cc1ccc(S(=O)(=O)N(C)C)cc1NS(=O)(=O)c1ccc(Cl)s1,8.1,4.2,0.7,0.9,1.7,4.7
NS(=O)(=O)c1ccc(NC(=O)COC(=O)c2ccc(Cl)cc2[N+](=O)[O-])cc1,14.4,4.6,.,.,10.8,.
CCCOc1ccc(C2C(C(=O)c3ccco3)=C(O)C(=O)N2CCN2CCOCC2)cc1OC (centres undefined),9.9,-6.6,2.4,-0.1,.,46.9*
CCC(=O)N1CCN(c2ccc(Cl)cc2NC(=O)c2ccc(Br)o2)CC1,-31.0,-0.7,8.6,17.4*,-1.1,.
COc1ccc(CN(C(=O)c2nsc(Cl)c2Cl)C(C(=O)NC2CCCC2)c2ccc(C)cc2)cc1 (centres undefined),-51.1,-17.1,43.9*,22.8*,-3.0,17.8
O=C(CC1C(=O)N(c2ccc(Cl)cc2)C(=S)N1CCc1ccncc1)Nc1ccc(F)cc1 (centres undefined),60.9*,52.2*,-7.6,-2.5,-6.0,9.9
COc1ccc(CNC(=O)CCC(=O)N2CCN(S(=O)(=O)c3ccc(Cl)cc3)CC2)cc1,-8.1,-1.7,-2.1,.,-3.1,.
O=C(Nc1ccc(Cl)cc1)Nc1ccc2c(c1)N1CCN=C1S2,35.1*,30.4,-17.7,-7.4,-0.4,15.0
O=C(/C=C/c1ccc(F)cc1)NC(=S)NC1CCCCC1,-17.3,-47.9,.,.,20.3,.
Cc1ccc(OCCn2c(NC(=O)c3ccco3)nc3ccccc32)cc1,-2.5,6.0,8.9,20.2*,8.8,11.0
Cc1ccc([N+](=O)[O-])cc1NC(=O)CN(C(=O)c1ccccc1Cl)C1CCCCC1,-9.1,10.9,50.0*,25.9*,.,5.9
Cc1ccccc1CSc1nc(C(C)(C)C)cc(=O)[nH]1,-6.6,-14.0,-0.4,.,14.9,.
NC(=O)C1(N2CCCCC2)CCN(C(=O)CSc2nc3ccccc3[nH]2)CC1,-18.1,4.8,1.7,0.3,-5.1,41.2*
CCCn1c(SCC(=O)OCC)nc(C(F)(F)F)cc1=O,-15.4,-10.4,4.4,.,-9.8,.
O=C1C(NS(=O)(=O)c2ccccc2)=C(N2CCN(c3ccc(F)cc3)CC2)C(=O)c2ccccc21,88.6*,86.8*,.,.,.,.
COc1ccc(CC(=O)NC(C)C2COc3ccccc3O2)cc1OC (centres undefined),5.7,2.8,4.6,.,-2.2,.
CCOc1ccc(CN2CCN(Cc3[nH]c4ccccc4c3C)CC2CCO)cc1 (centres undefined),-10.6,-17.6,5.5,.,18.2,.
O=C(O)CCC(=O)Nc1ccccc1N1CCOCC1,1.1,2.0,-5.4,-0.8,-5.3,13.9
CCOC(=O)/C(C#N)=N/Nc1ccccc1C#N,-2.7,-9.4,.,.,-4.4,.
Cc1csc(SC(C)c2nc3scc(-c4ccccc4)c3c(=O)[nH]2)n1 (centres undefined),1.7,-21.9,.,.,40.1*,.
SMILES,NPY1 pot ag,NPY-Y2 PAM-ag,NPY Y1 blocker,NPY Y2 blocker,Rad51 HR inh,Measles CPE
CC(=O)c1ccc(NC(=O)CN2CCN(c3ncccn3)CC2)cc1,14.6,-6.5,-1.4,-1.7,1.7,77.6*
CC(C)(SC(=S)N1CCCCCC1)C(=O)O,-8.0,7.2,3.5,.,1.3,.
CCn1ncc(Br)c1C(=O)Nc1sc2c(c1C(N)=O)CCC2,-23.2,-15.5,-2.9,0.5,-1.2,33.4*
COc1ccc2c(c1)SCCC2=O,2.5,-3.4,17.0,3.5,7.5,34.3*
COc1ccc(C(C)=O)cc1CSc1nnc(Nc2ccccc2)s1,-22.3,3.7,1.7,5.2,1.4,3.0
CCOC(=O)CCc1c(C)nc(SCC(=O)O)c(C#N)c1C,12.0,13.0,2.1,0.7,-5.6,32.2*
Cc1nnc(-c2ccc(Cl)cc2)[nH]c1=O,2.7,-9.9,2.3,.,.,.
O=C1c2cccc3cccc(c23)C(=O)N1c1ccncc1,-25.4,9.0,-2.4,-1.2,-4.0,23.4*
Cc1sc2nc(C3CC3)nc(SCC(=O)N3c4ccccc4CC3C)c2c1C (centres undefined),-49.5,-25.6,4.4,1.6,-3.5,63.8*
Cn1c(=O)c(C#N)c(-c2ccc(F)cc2)c2cc(C(=O)c3cc(Cl)cc(Cl)c3O)cnc21,57.6*,92.2*,.,.,7.4,.
CC(=O)c1ccc(NC(=O)CSc2ccsc2[N+](=O)[O-])cc1,15.4,3.9,-6.3,.,6.2,.
CCOc1ccccc1NC(=S)/C(=C(\[O-])c1ccc2c(c1)OCCO2)[n+]1ccc(CC)cc1,17.1,9.9,0.7,1.9,-9.7,28.3*
CCOC(=O)CSc1nc2c(sc(=S)n2-c2ccccc2OC)c(=O)n1Cc1ccco1,8.4,-33.1,34.5*,27.0*,-3.9,25.7
C/C(=N\Nc1ccc([N+](=O)[O-])cc1)c1ccc(N)cc1,7.9,-11.5,0.4,-3.2,-37.3,.
COc1ccc(/C=N/OCC(=O)N2CC3(C)CC2CC(C)(C)C3)cc1OC (centres undefined),-20.7,-19.5,4.8,3.1,-6.9,43.5*
FC(F)(F)c1ccc(NC(=S)NCc2ccccc2)cc1,16.5,2.7,-0.6,.,-2.6,.
COc1ccc2c(c1)c(=O)c(Br)c(C)n2Cc1ccccc1,-9.5,-7.4,2.1,25.0*,3.8,13.0
S=c1c2c(nc3nc[nH]n13)CCC2,-3.0,-17.8,.,.,13.0,.
COC(=O)C1=C(O)C(C(=O)OC)C(c2ccc(C)cc2)C(C#N)(C#N)C1c1ccc(C)cc1 (centres undefined),-14.0,5.4,-3.8,1.5,4.3,5.8
CCOC(=O)c1c(C)[nH]c(C(=O)C(C)Sc2ccc(Cl)cc2)c1C (centres undefined),-31.8,-25.5,84.0*,34.2*,-8.2,3.4
Cc1ccc(NS(=O)(=O)c2cc(C(=O)Nc3cccc(N(C)S(C)(=O)=O)c3)ccc2C)c(C)c1,-1.9,21.1,-4.9,-0.7,4.7,6.1
O=c1[nH]c(/C=C/c2cccnc2)c([N+](=O)[O-])c(=O)[nH]1,15.8,26.3,-7.6,.,11.0,.

# Source: PubChem (several laboratories)
